Starred links: 1 amine or outer side, 2 acyl side, 3 side chain; linkers in the order of their positions; H or OH if unused. Non-standard residues stand in square brackets, D forms with d. Residues, ends and D or L forms follow the SMILES beside them. *: point of attachment. DOTA = O=C(O)CN1CCN(CC(=O)O)CCN(CC(=O)*)CCN(CC(=O)O)CC1; Acryloyl(3-(3-pyridyl),E) = O=C(/C=C/c1cccnc1)*; X1 = O=C(Cc1ccc(N[*:1])cc1)[*:2]; Aad = N[C@@H](CCCC(=O)O)C(=O)O; NH(2-Me-phenyl) = Cc1ccccc1N*; PEG4 = NCCOCCOCCOCCOCCC(=O)O; Ac6c = NC1(C(=O)O)CCCCC1; CO = O=C([*:1])[*:2]
Key:
VLA-4 (integrin α4β1) = VLA-4 (integrin α4β1) (Mus musculus, UniProt P09055+Q00651); experiment: Competitive binding assay with ^64Cu-NODAGA-PEG4-LLP2A in B16F10 melanoma cells; details: VLA-4, B16F10 cells; Ki of Ga conjugate vs Kd of Lu conjugate
Method in brief: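 Both assays used B16F10 cells (10⁵/well, seeded 24 h earlier) in HBSS/0.1% BSA/1 mM Mn²⁺ on ice. […] Kd: ¹⁷⁷Lu conjugate (0.2–40 nM), 2 h, n = 3, with nonspecific binding from a 15 μg LLP2A-PEG₄ block. Cell-bound counts were normalized to BCA protein and fitted for Kd and Ki.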

[1] = system: B16F10 tumor-bearing C57BL/6 mice; experiment: Biodistribution of ^68Ga-DOTA-PEG4-LLP2A; type: in vivo, mouse; details: 360-fold excess of LLP2A-PEG4 (100 μg), 1 h
Method in brief: (§1)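 Mice bearing s.c. right-shoulder B16F10 tumors (10⁶ cells in PBS) received the ⁶⁸Ga tracer i.v. (5.55 MBq, 277 ng), n = 4 per group. They were sacrificed at 1 h. A blocking group received tracer premixed with 100 μg LLP2A-PEG₄. Tissues and tumor were weighed and γ-counted, and decay-corrected %ID/g was calculated against a standard. Data are mean ± SD.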

[2] = Biodistribution of ^68Ga-DOTA-PEG4-LLP2A; type: in vivo, mouse; details: C57BL/6, mouse, iv, 5.55 MBq, total radioactivity
Method in brief: as §1

B16F10 cells = experiment: Internalization assay; type: cell-based, mouse; details: 37 °C; for Internalized agent: 12 ng/well, n = 3
[3] = system: B16F10 tumor-bearing C57BL/6 mice; experiment: Biodistribution of ^177Lu-DOTA-PEG4-LLP2A; type: in vivo, mouse; details: 4 h postinjection, i.v.
Method in brief: (§2)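 B16F10 cells (10⁶ in PBS) were implanted s.c. in the right shoulder of 6–8-week-old C57BL/6 mice. ¹⁷⁷Lu conjugate (3.6 MBq, 90 ng) was given i.v., n = 5 per group. Animals were killed at 4, 24, 48, 72 and 96 h. Blood, organs, muscle, bone and tumor were weighed and γ-counted. Values are decay-corrected %ID/g against an injected-dose standard, shown as tumor/blood and tumor/muscle ratios, mean ± SD.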

[4] = Biodistribution of ^177Lu-DOTA-PEG4-LLP2A; type: in vivo, mouse; details: C57BL/6, mouse, iv, 3.6 MBq, total radioactivity
Method in brief: as §2

VLA-4 (integrin α4β1), sequence (Q00651 41-1039): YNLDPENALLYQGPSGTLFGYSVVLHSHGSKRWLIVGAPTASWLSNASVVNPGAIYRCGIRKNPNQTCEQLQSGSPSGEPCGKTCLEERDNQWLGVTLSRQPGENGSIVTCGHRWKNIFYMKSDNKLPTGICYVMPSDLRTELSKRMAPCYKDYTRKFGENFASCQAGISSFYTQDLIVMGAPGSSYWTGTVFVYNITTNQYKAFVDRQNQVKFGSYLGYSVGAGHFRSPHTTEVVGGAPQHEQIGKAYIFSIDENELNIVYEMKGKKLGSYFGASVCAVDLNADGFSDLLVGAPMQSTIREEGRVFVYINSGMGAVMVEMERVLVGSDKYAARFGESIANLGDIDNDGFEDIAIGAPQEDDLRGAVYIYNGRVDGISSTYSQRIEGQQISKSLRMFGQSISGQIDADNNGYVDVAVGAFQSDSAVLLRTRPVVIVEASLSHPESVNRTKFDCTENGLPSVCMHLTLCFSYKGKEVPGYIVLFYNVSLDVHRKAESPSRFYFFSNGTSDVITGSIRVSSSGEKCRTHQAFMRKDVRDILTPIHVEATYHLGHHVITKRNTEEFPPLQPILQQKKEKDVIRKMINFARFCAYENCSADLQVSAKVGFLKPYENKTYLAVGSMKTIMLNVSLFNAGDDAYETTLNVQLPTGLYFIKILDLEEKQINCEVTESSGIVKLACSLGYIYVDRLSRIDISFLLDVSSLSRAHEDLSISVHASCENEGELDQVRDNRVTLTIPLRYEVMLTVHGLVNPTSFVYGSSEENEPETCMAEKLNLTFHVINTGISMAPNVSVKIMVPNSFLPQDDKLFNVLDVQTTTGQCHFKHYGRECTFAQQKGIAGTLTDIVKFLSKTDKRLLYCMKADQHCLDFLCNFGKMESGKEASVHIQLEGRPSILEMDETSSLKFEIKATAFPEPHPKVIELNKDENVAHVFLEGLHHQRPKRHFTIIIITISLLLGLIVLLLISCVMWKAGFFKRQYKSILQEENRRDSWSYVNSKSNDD
VLA-4 (integrin α4β1), sequence (P09055 21-798): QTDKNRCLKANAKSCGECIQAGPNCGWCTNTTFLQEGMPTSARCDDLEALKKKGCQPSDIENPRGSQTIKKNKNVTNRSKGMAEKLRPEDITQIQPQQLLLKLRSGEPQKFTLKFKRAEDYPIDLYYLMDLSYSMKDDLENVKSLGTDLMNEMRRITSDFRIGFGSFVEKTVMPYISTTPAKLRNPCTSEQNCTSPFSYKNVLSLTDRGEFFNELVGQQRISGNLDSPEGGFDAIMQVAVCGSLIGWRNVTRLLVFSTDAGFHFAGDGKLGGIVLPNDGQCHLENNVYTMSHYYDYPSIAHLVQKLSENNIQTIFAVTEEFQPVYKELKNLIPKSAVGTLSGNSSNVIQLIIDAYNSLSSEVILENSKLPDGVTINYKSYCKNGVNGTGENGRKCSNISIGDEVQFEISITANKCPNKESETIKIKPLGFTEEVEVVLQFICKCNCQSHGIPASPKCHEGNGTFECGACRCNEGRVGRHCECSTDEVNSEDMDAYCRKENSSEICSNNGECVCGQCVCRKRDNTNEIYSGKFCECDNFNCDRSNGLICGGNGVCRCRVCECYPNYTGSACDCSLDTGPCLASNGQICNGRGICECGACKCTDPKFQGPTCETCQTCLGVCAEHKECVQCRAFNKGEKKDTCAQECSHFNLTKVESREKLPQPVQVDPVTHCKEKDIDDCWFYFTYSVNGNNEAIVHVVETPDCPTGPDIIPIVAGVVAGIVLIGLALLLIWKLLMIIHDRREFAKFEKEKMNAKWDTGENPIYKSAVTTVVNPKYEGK

Cc1ccccc1NC(=O)Nc1ccc(CC(=O)N[C@@H](CCCCNC(=O)/C=C/c2cccnc2)C(=O)N[C@@H](CCCC(=O)O)C(=O)NC2(C(=O)NCCOCCOCCOCCOCCC(=O)N[C@@H](CCCCNC(=O)CN3CCN(CC(=O)O)CCN(CC(=O)O)CCN(CC(=O)O)CC3)C(N)=O)CCCCC2)cc1 [^68Ga-DOTA-PEG4-LLP2A, metal not drawn] ({NH(2-Me-phenyl)-CO}-[X1]K(Acryloyl(3-(3-pyridyl),E))[Aad][Ac6c][PEG4]K(DOTA)-NH2; N-terminus and C-terminus assumed)
fold higher affinity than the ^177Lu-labeled conjugate (VLA-4 (integrin α4β1)): 3 fold | uptake in blocking study [1]: reduction of uptake | tissue uptake at 1 h ([2]; bone marrow): 3.2 ± 0.7 %ID/g | tissue uptake at 1 h ([2]; kidneys): 3.7 ± 0.9 %ID/g | tissue uptake at 1 h ([2]; liver): 1.9 ± 0.4 %ID/g | tissue uptake at 1 h ([2]; spleen): 5.4 ± 1.7 %ID/g | tissue uptake at 1 h ([2]; thymus): 4.6 ± 0.5 %ID/g | tissue uptake at 1 h ([2]; tumor): 9.1 ± 0.9 %ID/g | tissue to tissue ratio at 1 h ([2]; tumor/blood): 5.8 ± 1.5 | tissue to tissue ratio at 1 h ([2]; tumor/muscle): 9.7 ± 1.5

Cc1ccccc1NC(=O)Nc1ccc(CC(=O)N[C@@H](CCCCNC(=O)/C=C/c2cccnc2)C(=O)N[C@@H](CCCC(=O)O)C(=O)NC2(C(=O)NCCOCCOCCOCCOCCC(=O)N[C@@H](CCCCNC(=O)CN3CCN(CC(=O)O)CCN(CC(=O)O)CCN(CC(=O)O)CC3)C(N)=O)CCCCC2)cc1 [^177Lu-DOTA-PEG4-LLP2A, metal not drawn] ({NH(2-Me-phenyl)-CO}-[X1]K(Acryloyl(3-(3-pyridyl),E))[Aad][Ac6c][PEG4]K(DOTA)-NH2; N-terminus and C-terminus assumed)
Internalized agent (B16F10 cells; 30 min (maximum uptake)): 341 ± 110 fmol/mg | Internalized agent (B16F10 cells; 2 h): 343 ± 53 fmol/mg | Internalized agent (B16F10 cells; 4 h): 303 ± 41 fmol/mg | time to internalization post addition (B16F10 cells; internalized rapidly): < 15 min | tumor uptake ([3]; 3.6 MBq, 90 ng, n = 5, mean ± SD): 31.3 ± 7.8 % ID/g | uptake in the muscle, heart, and blood ([3]; n = 5): minimal uptake | tissue uptake at 4 h ([4]; bone (likely bone marrow)): 10.1 ± 3.5 %ID/g | tissue uptake at 24 h ([4]; bone): 4.1 ± 0.4 %ID/g | tissue uptake at 48 h ([4]; bone): 2.7 ± 0.6 %ID/g | tissue uptake at 72 h ([4]; bone): 2.2 ± 0.5 %ID/g | tissue uptake at 96 h ([4]; bone): 1.6 ± 0.6 %ID/g | tissue uptake at 24 h ([4]; kidney): 2.4 ± 0.3 %ID/g | tissue uptake at 4 h ([4]; kidneys): 6.5 ± 1.5 %ID/g | tissue uptake at 4 h ([4]; liver): 2.8 ± 0.4 %ID/g | tissue uptake at 24 h ([4]; liver): 1 ± 0.1 %ID/g | tissue uptake at 4 h ([4]; lungs): 5.9 ± 0.8 %ID/g | tissue uptake at 4 h ([4]; spleen): 27.1 ± 3.1 %ID/g | tissue uptake at 24 h ([4]; spleen): 10.1 ± 4.1 %ID/g | tissue uptake at 48 h ([4]; spleen): 7.4 ± 1.4 %ID/g | tissue uptake at 72 h ([4]; spleen): 4.7 ± 1.5 %ID/g | tissue uptake at 96 h ([4]; spleen): 3.7 ± 1.1 %ID/g | tissue uptake at 4 h ([4]; thymus): 9.7 ± 1.7 %ID/g | tissue uptake at 24 h ([4]; thymus): 5.6 ± 0.9 %ID/g | tissue uptake at 48 h ([4]; thymus): 4.1 ± 0.2 %ID/g | tissue uptake at 72 h ([4]; thymus): 2.7 ± 0.5 %ID/g | tissue uptake at 96 h ([4]; thymus): 1.7 ± 0.2 %ID/g | tissue uptake at 4 h ([4]; tumor): 31.5 ± 7.8 %ID/g | tissue uptake at 24 h ([4]; tumor): 5.4 ± 1.5 %ID/g | tissue uptake at 48 h ([4]; tumor): 1.7 ± 0.4 %ID/g | tissue uptake at 72 h ([4]; tumor): 0.9 ± 0.4 %ID/g | tissue uptake at 96 h ([4]; tumor): 0.4 ± 0.07 %ID/g | tissue to tissue ratio at 4 h ([4]; tumor/blood): 36 ± 10 | tissue to tissue ratio at 24 h ([4]; tumor/blood): 186 ± 26 | tissue to tissue ratio at 48 h ([4]; tumor/blood): 61 ± 13 | tissue to tissue ratio at 72 h ([4]; tumor/blood): 35 ± 37 | tissue to tissue ratio at 96 h ([4]; tumor/blood): 25 ± 16 | tissue to tissue ratio at 4 h ([4]; tumor/muscle): 21 ± 7 | tissue to tissue ratio at 24 h ([4]; tumor/muscle): 18 ± 3 | tissue to tissue ratio at 48 h ([4]; tumor/muscle): 9 ± 1 | tissue to tissue ratio at 72 h ([4]; tumor/muscle): 6 ± 3 | tissue to tissue ratio at 96 h ([4]; tumor/muscle): 3 ± 0.4
